Data set [1] is described as follows: folding enthalpy; higher = less favourable; fluorescence melt of hairpins on a sequencing array, two-state fit. The note with it: sodium 0.088 M. In outline: (§1)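 Melting temperature and folding enthalpy were derived from bootstrapped two-state fits. The fitted temperatures were raised by 9.35 °C to agree with UV melts, and four replicates were combined by inverse variance. The underlying data were Cy3 fluorescence images of library hairpins, with annealed Cy3 and quencher oligos, on a sequenced MiSeq flow cell in 50 mM Na-HEPES pH 8.0, 25 mM NaCl, taken in 2.5 °C steps up to 60 °C, normalised to pre-quench Cy3 and to control constructs.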

The nature of data set [2]: melting temperature; fluorescence melt of hairpins on a sequencing array, two-state fit, raised by 9.35 °C to match UV melts. The conditions noted are these: sodium 0.088 M. The gist of the method:
as §1

As to GATCATTCTATGATC ((((((...)))))), the folding enthalpy in data set [1] was -33.7 kcal/mol. The Tm in data set [2] is 50.7 °C.
In the same order, the values of GATCATTGAAATGATC ((((((....)))))) are -36.8 kcal/mol and 46 °C.
Turning to GATCATTGAGATGATC ((((((....)))))), the folding enthalpy in data set [1] is -39.4 kcal/mol. For the same sequence, in data set [2], the Tm was 49.8 °C.
As for GATCATTGCATGATC ((((((...)))))), the folding enthalpy in data set [1] was -34 kcal/mol. In addition, the Tm in data set [2] amounted to 50.4 °C.
Consider GATCATTGGAATGATC ((((((....)))))), for which the folding enthalpy in data set [1] was -36.1 kcal/mol. Besides, the Tm in data set [2] was found to be 46.5 °C.
With GATCATTGTCATGATC ((((((....)))))), the folding enthalpy in data set [1] was -31.7 kcal/mol. The Tm in data set [2] turned out to be 46.2 °C.
In the same order, the values of GATCATTTATATGATC ((((((....)))))) are -35.6 kcal/mol and 48.4 °C.
On to GATCATTTCATGATC ((((((...)))))), for which the folding enthalpy in data set [1] is -40.6 kcal/mol. Further, the Tm in data set [2] was 51.8 °C.
As to GATCATTTCCATGATC ((((((....)))))), the folding enthalpy in data set [1] was -40.5 kcal/mol. Moreover, the Tm in data set [2] was determined as 46.1 °C.
Consider GATCATTTGATGATC ((((((...)))))), for which the folding enthalpy in data set [1] is -38.2 kcal/mol. Besides, the Tm in data set [2] was 46.6 °C.
Take GATCCAAAACTGGATC ((((((....)))))): the folding enthalpy in data set [1] is -31.6 kcal/mol. Further, in data set [2], the Tm came out at 45.6 °C.
For the sequence GATCCAAAAGTGGATC ((((((....)))))), the folding enthalpy in data set [1] is -27.5 kcal/mol. Also, the Tm in data set [2] was 43.9 °C.
Turning to GATCCAAAATTGGATC ((((((....)))))), the folding enthalpy in data set [1] is -35.8 kcal/mol. Also, the Tm in data set [2] came to 48.1 °C.
In the same order, the values of GATCCAAAGATGGATC ((((((....)))))) are -26.4 kcal/mol and 44.5 °C.
Taken in the same sequence, the figures for GATCCAAATTGGATC ((((((...)))))) were -31.8 kcal/mol and 48.3 °C.
GATCCAACAATGGATC ((((((....)))))): in data set [1], the folding enthalpy was -32.7 kcal/mol. In addition, in data set [2], the Tm was determined as 47.1 °C.
GATCCAACGCTGGATC ((((((....)))))): in data set [1], the folding enthalpy was -38.3 kcal/mol. Besides, in data set [2], the Tm turned out to be 49.1 °C.
As for GATCCAACGTGGATC ((((((...)))))), the folding enthalpy in data set [1] is -31.9 kcal/mol. Besides, the Tm in data set [2] was determined as 49.2 °C.
In the case of GATCCAAGAATGGATC ((((((....)))))), the folding enthalpy in data set [1] is -30.2 kcal/mol. Besides, the Tm in data set [2] was found to be 46.7 °C.
As for GATCCAAGACTGGATC ((((((....)))))), in data set [1], the folding enthalpy is -28.2 kcal/mol. For the same sequence, in data set [2], the Tm stood at 47.4 °C.
Taken in the same sequence, the figures for GATCCAAGCGTGGATC ((((((....)))))) were -35.7 kcal/mol and 50.6 °C.
Take GATCCAAGGCTGGATC ((((((....)))))): the folding enthalpy in data set [1] is -35.5 kcal/mol. The Tm in data set [2] came to 48.9 °C.
For GATCCAAGTCTGGATC ((((((....)))))), the folding enthalpy in data set [1] was -41.8 kcal/mol. The Tm in data set [2] is 49 °C.
Taken in the same sequence, the figures for GATCCAATCCTGGATC ((((((....)))))) were -37.7 kcal/mol and 49.2 °C.
As to GATCCAATCTTGGATC ((((((....)))))), the folding enthalpy in data set [1] was -33 kcal/mol. Further, the Tm in data set [2] was 54.3 °C.
In the same order, the values of GATCCAATGATGGATC ((((((....)))))) are -29.3 kcal/mol and 47.6 °C.
In the same order, the values of GATCCAATGTGGATC ((((((...)))))) are -32.5 kcal/mol and 50.8 °C.
Taken in the same sequence, the figures for GATCCAATTCTGGATC ((((((....)))))) were -39.7 kcal/mol and 49.5 °C.
Consider GATCCAATTTGGATC ((((((...)))))), for which the folding enthalpy in data set [1] is -39.8 kcal/mol. Besides, the Tm in data set [2] is 51.1 °C.
GATCCAATTTTGGATC ((((((....)))))): the folding enthalpy in data set [1] was -40.2 kcal/mol. In addition, in data set [2], the Tm is 54 °C.
GATCCACACGTGGATC ((((((....)))))): in data set [1], the folding enthalpy was -35.1 kcal/mol. Moreover, the Tm in data set [2] was 59 °C.
On to GATCCACACTTGGATC ((((((....)))))), for which the folding enthalpy in data set [1] was -41.1 kcal/mol. In addition, in data set [2], the Tm was found to be 52.1 °C.
In the same order, the values of GATCCACATTGGATC ((((((...)))))) are -25.2 kcal/mol and 52.2 °C.
Taken in the same sequence, the figures for GATCCACCAGTGGATC ((((((....)))))) were -50.8 kcal/mol and 56.1 °C.
Taken in the same sequence, the figures for GATCCACCTTGGATC ((((((...)))))) were -31.7 kcal/mol and 51.2 °C.
For GATCCACGATGGATC ((((((...)))))), the folding enthalpy in data set [1] is -27 kcal/mol. Further, the Tm in data set [2] worked out at 48.6 °C.
Taken in the same sequence, the figures for GATCCACGATTGGATC ((((((....)))))) were -37 kcal/mol and 48 °C.
GATCCACGCATGGATC ((((((....)))))): in data set [1], the folding enthalpy is -32.1 kcal/mol. For the same sequence, the Tm in data set [2] came out at 52.8 °C.
Regarding GATCCACGGATGGATC ((((((....)))))), the folding enthalpy in data set [1] was -32.4 kcal/mol. Moreover, the Tm in data set [2] came to 48.6 °C.
Taken in the same sequence, the figures for GATCCACGTTGGATC ((((((...)))))) were -29.7 kcal/mol and 50.6 °C.
On to GATCCACTCTTGGATC ((((((....)))))), for which, in data set [1], the folding enthalpy is -35.1 kcal/mol. For the same sequence, in data set [2], the Tm was found to be 51 °C.
Consider GATCCACTGCTGGATC ((((((....)))))), for which the folding enthalpy in data set [1] is -41.4 kcal/mol. Also, in data set [2], the Tm is 50.4 °C.
Taken in the same sequence, the figures for GATCCACTGGTGGATC ((((((....)))))) were -39.4 kcal/mol and 59.1 °C.
On to GATCCACTTATGGATC ((((((....)))))), for which the folding enthalpy in data set [1] was -42.9 kcal/mol. The Tm in data set [2] was found to be 50.8 °C.
For GATCCACTTCTGGATC ((((((....)))))), the folding enthalpy in data set [1] is -34.8 kcal/mol. Also, in data set [2], the Tm worked out at 50.2 °C.
Take GATCCACTTTGGATC ((((((...)))))): the folding enthalpy in data set [1] is -33.3 kcal/mol. Further, in data set [2], the Tm turned out to be 53.1 °C.
Take GATCCAGACATGGATC ((((((....)))))): the folding enthalpy in data set [1] is -39.9 kcal/mol. In data set [2], the Tm came to 58 °C.
In the same order, the values of GATCCAGACGTGGATC ((((((....)))))) are -45.1 kcal/mol and 53.2 °C.
In the same order, the values of GATCCAGAGATGGATC ((((((....)))))) are -34.5 kcal/mol and 52.3 °C.
Taken in the same sequence, the figures for GATCCAGATTTGGATC ((((((....)))))) were -30 kcal/mol and 50.4 °C.
On to GATCCAGCATTGGATC ((((((....)))))), for which the folding enthalpy in data set [1] was -44.4 kcal/mol. Besides, the Tm in data set [2] came out at 56 °C.
Taken in the same sequence, the figures for GATCCAGCGCTGGATC ((((((....)))))) were -54.5 kcal/mol and 60.1 °C.
Taken in the same sequence, the figures for GATCCAGCTATGGATC ((((((....)))))) were -33.5 kcal/mol and 58.8 °C.
Taken in the same sequence, the figures for GATCCAGGAAACCGGATC (((((.(....).))))) were -33.3 kcal/mol and 45.7 °C.
Take GATCCAGGCCTGGATC ((((((....)))))): the folding enthalpy in data set [1] was -54.9 kcal/mol. Moreover, in data set [2], the Tm stood at 60 °C.
Taken in the same sequence, the figures for GATCCAGGCTTGGATC ((((((....)))))) were -43.8 kcal/mol and 54.8 °C.
Taken in the same sequence, the figures for GATCCAGGGCTGGATC ((((((....)))))) were -38.3 kcal/mol and 52.4 °C.
Taken in the same sequence, the figures for GATCCATAACTGGATC ((((((....)))))) were -33.9 kcal/mol and 48.1 °C.
As to GATCCATAATTGGATC ((((((....)))))), in data set [1], the folding enthalpy was -39.7 kcal/mol. In data set [2], the Tm came to 50.7 °C.
In the same order, the values of GATCCATAGGTGGATC ((((((....)))))) are -36 kcal/mol and 52 °C.
Taken in the same sequence, the figures for GATCCATATGTGGATC ((((((....)))))) were -38.1 kcal/mol and 54.9 °C.
Taken in the same sequence, the figures for GATCCATCATTGGATC ((((((....)))))) were -35.8 kcal/mol and 51.4 °C.
Consider GATCCATCCATGGATC ((((((....)))))), for which, in data set [1], the folding enthalpy is -43.4 kcal/mol. Further, in data set [2], the Tm came out at 55.8 °C.
Taken in the same sequence, the figures for GATCCATCCGTGGATC ((((((....)))))) were -46.6 kcal/mol and 52.9 °C.
Consider GATCCATCTGTGGATC ((((((....)))))), for which the folding enthalpy in data set [1] is -36.4 kcal/mol. In addition, the Tm in data set [2] stood at 54.3 °C.
As for GATCCATGATTGGATC ((((((....)))))), the folding enthalpy in data set [1] is -38.4 kcal/mol. The Tm in data set [2] stood at 51.9 °C.
On to GATCCATGCGTGGATC ((((((....)))))), for which the folding enthalpy in data set [1] was -35.8 kcal/mol. Moreover, the Tm in data set [2] amounted to 56.8 °C.
On to GATCCATGTATGGATC ((((((....)))))), for which the folding enthalpy in data set [1] is -42.6 kcal/mol. Besides, the Tm in data set [2] amounted to 58 °C.
Taken in the same sequence, the figures for GATCCATTCTTGGATC ((((((....)))))) were -42.1 kcal/mol and 54 °C.
Taken in the same sequence, the figures for GATCCATTTATGGATC ((((((....)))))) were -44.2 kcal/mol and 60.8 °C.
Regarding GATCCCAAAAGGGATC ((((((....)))))), in data set [1], the folding enthalpy was -27.9 kcal/mol. Besides, the Tm in data set [2] was 59.3 °C.
In the same order, the values of GATCCCAACGGGGATC ((((((....)))))) are -30.9 kcal/mol and 59.4 °C.
In the same order, the values of GATCCCAAGGGGATC ((((((...)))))) are -35.8 kcal/mol and 66.6 °C.
In the same order, the values of GATCCCACAGGGATC ((((((...)))))) are -33.1 kcal/mol and 67.1 °C.
With GATCCCACAGGGGATC ((((((....)))))), the folding enthalpy in data set [1] is -33.4 kcal/mol. The Tm in data set [2] came out at 61.8 °C.
For GATCCCACATGGGATC ((((((....)))))), in data set [1], the folding enthalpy is -45.5 kcal/mol. Moreover, the Tm in data set [2] turned out to be 60.8 °C.

Values taken from the array DNA melting data of Ke et al. (doi:10.1101/2024.01.08.574731).
